This is an account of results in PMC4179762 (Drug Design, Development and Therapy, 2014).

Assay [1] has as its target T1, hH4R (Homo sapiens, UniProt Q9H3N8). Put plainly: hH4R radioligand competition binding assay. To be noted: compared to compound 3. An outline of the steps:
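Sf9 membranes co-expressing hH4R with Gαi2 and Gβ1γ2, pelleted (16,000 g, 10 min, 4°C) into 12.5 mM MgCl2/1 mM EDTA/75 mM Tris-HCl pH 7.4; 35 μg/well. Incubated 60 min, 25°C, shaking, with 10 nM [3H]histamine and seven test concentrations (0.1 nM–100 μM), triplicate. Non-specific binding with 100 μM histamine. PEI-treated GF/B filtration, scintillation counting; Ki by Cheng–Prusoff.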

The target in assay [2] is T1, hH4R. Put plainly: Metric analyses. To be noted: LELP=clogP/LE.
The target of assay [3] is T2, hH3R (Homo sapiens, UniProt Q9Y5N1). Put plainly: hH3R radioligand competition binding assay. An outline of the steps: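 HEK-293 membranes stably expressing hH3R, sonicated at 4°C, in 12.5 mM MgCl2/100 mM NaCl/75 mM Tris-HCl pH 7.4; 20–25 μg/well. […] Unlabeled histamine defined non-specific binding. PEI-treated GF/B filtration, scintillation counting, nonlinear fit; Ki by Cheng–Prusoff.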
T2 sequence (Q9Y5N1 whole entry): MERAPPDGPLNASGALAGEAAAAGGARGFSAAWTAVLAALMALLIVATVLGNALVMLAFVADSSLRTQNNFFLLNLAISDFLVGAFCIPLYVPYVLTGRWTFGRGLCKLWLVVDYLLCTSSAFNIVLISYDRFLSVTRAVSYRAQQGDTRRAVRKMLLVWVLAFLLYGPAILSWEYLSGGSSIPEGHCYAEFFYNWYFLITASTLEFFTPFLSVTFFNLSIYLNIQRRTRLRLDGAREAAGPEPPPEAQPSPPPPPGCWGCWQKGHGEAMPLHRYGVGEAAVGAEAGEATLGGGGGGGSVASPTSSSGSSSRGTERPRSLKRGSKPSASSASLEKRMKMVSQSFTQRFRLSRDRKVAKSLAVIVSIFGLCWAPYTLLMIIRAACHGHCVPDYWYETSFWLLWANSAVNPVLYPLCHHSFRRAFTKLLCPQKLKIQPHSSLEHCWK

In assay [4] the target is T2, hH3R. Put plainly: Metric analyses. To be noted: LELP=clogP/LE.
Assay [5] concerns the target T2, hH3R. Put plainly: hH3R saturation binding experiments with [3H]Nα-methylhistamine.

T1 sequence (Q9H3N8 whole entry): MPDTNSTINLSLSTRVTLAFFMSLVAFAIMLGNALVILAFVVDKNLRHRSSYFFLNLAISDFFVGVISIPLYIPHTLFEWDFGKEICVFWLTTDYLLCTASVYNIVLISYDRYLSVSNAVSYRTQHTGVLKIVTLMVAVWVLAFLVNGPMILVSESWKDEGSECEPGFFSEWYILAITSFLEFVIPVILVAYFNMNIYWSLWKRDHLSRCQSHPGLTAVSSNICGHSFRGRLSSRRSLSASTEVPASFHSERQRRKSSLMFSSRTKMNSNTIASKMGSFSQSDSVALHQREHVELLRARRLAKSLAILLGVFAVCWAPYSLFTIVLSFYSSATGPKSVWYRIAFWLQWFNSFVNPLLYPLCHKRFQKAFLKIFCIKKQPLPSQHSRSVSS

Regarding “6-(4-methylpiperazin-1-yl)-N-(4-(3-(piperidin-1-yl)propoxy)benzyl)pyrimidin-2,4-diamine [Compound 4]”, the “fold higher affinity for hH4Rs” value in assay [1] was determined as 3 ×. In assay [2], the “LELP (hH4R)” value turned out to be 13.11. Besides, the “fold weaker affinity for hH3Rs” value in assay [3] (compared to compound 3) is reported as about 5 ×.

For `CN1CCN(c2cc(Nc3ccc(OCCCN4CCCCC4)cc3)nc(N)n2)CC1` [Compound 3, 6-(4-methylpiperazin-1-yl)-N^4-(4-(3-(piperidin-1-yl)propoxy)phenyl)pyrimidin-2,4-diamine], the “LELP (hH4R)” value in assay [2] is on record as 15.17. In assay [3] (vs compound 2), the “fold increased affinity for hH3R” value is given as 49 ×.

On to `c1ccc(CNc2ccnc(Nc3ccc(OCCCN4CCCCC4)cc3)n2)cc1` [Compound 5, N^4-benzyl-N^2-(4-(3-(piperidin-1-yl)propoxy)phenyl)pyrimidin-2,4-diamine], for which, in assay [2], the “LELP (hH4R)” value is recorded as 23.57. The “Ratio hH4R/hH3R” value in assay [3] (receptor subtype selectivity, Ki hH4R / Ki hH3R) is “more than 6,500”. For the same compound, the “LELP (hH3R)” value in assay [4] came out at 12.79.

Turning to `CN1CCN(CCCOc2ccc(Nc3nccc(NCc4ccccc4)n3)cc2)CC1` [Compound 6, N^4-benzyl-N^2-(4-(3-(4-methylpiperazin-1-yl)propoxy)phenyl)pyrimidin-2,4-diamine], the “LELP (hH4R)” value in assay [2] was found to be 17.82. In addition, the “LELP (hH3R)” value in assay [4] is reported as 13.55.

Regarding `CNCCc1cnc[nH]1` [[^3H] N^α-MeHA, [^3H]N^α-methylhistamine], in assay [5] (read-out: Kd value of radioligand at hH3R, HEK-293 membranes), the equilibrium dissociation constant (Kd) amounted to 2.98 nM.

In the case of `[3H]CNCCc1cnc[nH]1` [[^3H] N^α-MeHA, [^3H]N^α-methylhistamine], the “pKd of radioligand at hH3R” value in assay [5] (HEK-293 membranes) amounted to 8.53±0.01.
